IC50 data for nine molecules are collected here from PubChem BioAssay AID651575 (The Scripps Research Institute Molecular Screening Center, 2012).

Each structure is given as a SMILES string.

This test deals with Huh-7.5 HCV J6/JFH-1 infection, RT-qPCR viral RNA, 48 h. In words: blockade of HCV J6/JFH-1 infection of hepatoma cells – cell-based, RT-qPCR viral RNA, Huh-7.5, powder samples, counter-screen for HCV core dimerization inhibitor project, late-stage follow-up (AID 651575). In short, it runs like this: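 Test system: Huh-7.5 cells infected with HCV genotype 2a J6/JFH-1. Reagent: HCV 2a J6/JFH-1 virus added together with compound. Incubation: 24 h infection with compound, then 48 h compound. Measured by: Taqman real-time RT-qPCR of HCV RNA, Ct values. Measure: IC50 from sigmoidal fit of percent inhibition.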

Regarding `Cc1ccc(Cc2c(C)nc3nc(SCC(=O)NCCN4CCCN(S(=O)(=O)c5ccccc5)CC4)nn3c2C)cc1`, the 50% inhibitory concentration (IC50) was 665 nM. The same measure for `Cc1ccc(Cc2c(C)nc3nc(SCC(=O)NCCN4CCNCC4)nn3c2C)cc1`: 2 nM; for `Cc1ccc(Cc2c(C)nc3nc(SCC(=O)NCCN4CCN(Cc5ccc(F)cc5)CC4)nn3c2C)cc1`: 32 nM.

With `Cc1ccc(Cc2c(C)nc3nc(SCC(=O)NCCN4CCCN(S(C)(=O)=O)CC4)nn3c2C)cc1`, the IC50 was 1240 nM. Under `Cc1ccc(Cc2c(C)nc3nc(SCC(=O)NCCN4CCN(CCc5ccccc5)CC4)nn3c2C)cc1` stands 294 nM; under `Cc1ccc(Cc2c(C)nc3nc(SCC(=O)NCCN4CCCCCC4)nn3c2C)cc1`, 191 nM; under `Cc1ccc(Cc2c(C)nc3nc(SCC(=O)NCCN4CCCN(S(=O)(=O)c5ccc(C)cc5)CC4)nn3c2C)cc1`, 4 nM. Turning to `Cc1ccc(Cc2c(CCc3ccccc3)nc3nc(SC(Cc4ccccc4)C(=O)NCCN4CCOCC4)nn3c2C)cc1` (centres undefined), the 50% inhibitory concentration (IC50) was 286 nM. Under `Cc1ccc(Cc2c(C)nc3nc(SCC(=O)NCCN4CCOCC4)nn3c2C)cc1` stands 312 nM.

For orientation: IC50 means the midpoint of a concentration-inhibition curve.
